# Laboratory results from ChEMBL document CHEMBL3352339, “Implications of N-capped urea/thiourea and C-capped 3-(1-piperazinyl)-1,2-benzisothiazole with bridging Gly-Val/Phe-Gly-Val-Pro as therapeutic targets” (Eur J Med Chem, 2014).
# Starred links: 1 amine or outer side, 2 acyl side, 3 side chain; linkers in the order of their positions; H or OH if unused. Residues, ends and D or L forms follow the SMILES beside them. *: point of attachment. Thiocarbamoyl(4-MeOPh) = COc1ccc(NC(=S)*)cc1; NH(4-MeO-phenyl) = COc1ccc(N*)cc1; X1 = c1ccc2c(N3CCN(*)CC3)nsc2c1; NH(3-MeOPh) = COc1cccc(N*)c1; X4 = COc1cccc(NC(=S)*)c1; X5 = COc1ccccc1NC(=S)*; CO = O=C([*:1])[*:2]; X6 = Fc1cccc(N*)c1; X3 = COc1ccccc1N*
# Legend:
# Fusarium oxysporum [1] = test: Antifungal activity against Fusarium oxysporum at 50 ug/mL incubated for 3 days by agar well diffusion method; format: functional; details: 72 h, read-out: IZ
# How it was run: (§1)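 Fungal growth inhibition measured by agar well diffusion, with bavistin as the reference. Records the mean inhibition-zone diameter (mm) around each well.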
# [2] = Antiglycation activity using bovine serum albumin incubated at 37 degC for 7 days by spectrofluorimetry; format: physicochemical
# How it was run: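 Glycation of bovine serum albumin, with rutin as the reference standard. IC50 values are averages of triplicate runs.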
# Escherichia coli = test: Antibacterial activity against Escherichia coli at 50 ug/mL incubated for 24 hrs by agar well diffusion method; format: functional; details: read-out: IZ
# How it was run: (§2)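 Agar well diffusion against the bacterial isolate, with streptomycin as the reference drug. Read-out is the average diameter (mm) of the growth-inhibition zone around the well.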
# Aspergillus niger [3] = test: Antifungal activity against Aspergillus niger at 50 ug/mL incubated for 3 days by agar well diffusion method; format: functional; details: 72 h, read-out: IZ; how it was run: as §1
# Aspergillus flavus [4] = test: Antifungal activity against Aspergillus flavus at 50 ug/mL incubated for 3 days by agar well diffusion method; format: functional; details: 72 h, read-out: IZ; how it was run: as §1
# [5] = Inhibition of sheep stomach parietal cells gastric H+/K+-ATPase activity assessed as reduction in inorganic phosphorus production by Fiske Subbarow's method; format: tissue-based, Ovis aries; details: read-out: IC50
# How it was run: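 Inhibition of purified H+/K+-ATPase, with omeprazole as the reference. IC50 is the mean of triplicate runs.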
# Xanthomonas oryzae = test: Antibacterial activity against Xanthomonas oryzae at 50 ug/mL incubated for 24 hrs by agar well diffusion method; format: functional; details: read-out: IZ
# Urease = Urease (Canavalia ensiformis, UniProt P07374); test: Inhibition of jack bean urease assessed as reduction in ammonia production incubated at 30 degC for 15 mins by indophenol method
# Chain of Urease (P07374 whole entry): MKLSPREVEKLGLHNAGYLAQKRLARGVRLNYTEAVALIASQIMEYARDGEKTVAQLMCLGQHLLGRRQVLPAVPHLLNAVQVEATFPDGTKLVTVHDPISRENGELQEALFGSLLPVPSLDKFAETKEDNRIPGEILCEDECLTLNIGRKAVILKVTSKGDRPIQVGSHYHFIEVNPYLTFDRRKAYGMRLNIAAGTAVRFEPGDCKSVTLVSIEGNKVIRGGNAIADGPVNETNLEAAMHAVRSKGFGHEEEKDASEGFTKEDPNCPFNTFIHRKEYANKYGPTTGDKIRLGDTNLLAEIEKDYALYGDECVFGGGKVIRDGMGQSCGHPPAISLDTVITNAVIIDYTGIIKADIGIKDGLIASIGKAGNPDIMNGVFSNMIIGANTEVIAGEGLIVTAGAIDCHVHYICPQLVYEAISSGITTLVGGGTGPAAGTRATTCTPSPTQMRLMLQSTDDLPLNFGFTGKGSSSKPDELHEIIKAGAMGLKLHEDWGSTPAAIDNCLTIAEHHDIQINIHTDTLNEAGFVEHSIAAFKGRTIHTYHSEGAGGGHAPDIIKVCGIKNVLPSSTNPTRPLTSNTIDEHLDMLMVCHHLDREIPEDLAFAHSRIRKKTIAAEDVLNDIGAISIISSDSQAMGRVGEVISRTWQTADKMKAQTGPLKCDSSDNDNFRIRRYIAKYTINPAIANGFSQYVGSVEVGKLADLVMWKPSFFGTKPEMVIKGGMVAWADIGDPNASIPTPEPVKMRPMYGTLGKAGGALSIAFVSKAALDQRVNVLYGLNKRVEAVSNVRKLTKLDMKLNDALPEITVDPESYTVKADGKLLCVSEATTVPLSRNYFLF
# How it was run: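 Inhibition of jack bean urease, with thiourea as the reference standard. IC50 values are the average of triplicate runs.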
# Fusarium verticillioides [6] = test: Antifungal activity against Fusarium moniliforme at 50 ug/mL incubated for 3 days by agar well diffusion method; format: functional; details: 72 h, read-out: IZ; how it was run: as §1
# Staphylococcus = test: Antibacterial activity against Coagulase positive Staphylococcus at 50 ug/mL incubated for 24 hrs by agar well diffusion method; format: functional; details: read-out: IZ; how it was run: as §2
# Aspergillus flavus [7] = test: Antifungal activity against Aspergillus flavus incubated for 48 to 72 hrs by agar microdilution method; format: functional
# How it was run: (§3)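 MIC by microdilution against the fungal strain, limited to compounds showing significant zones in the diffusion assay. Bavistin was used as the reference.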
# Aspergillus niger [8] = test: Antifungal activity against Aspergillus niger incubated for 48 to 72 hrs by agar microdilution method; format: functional; how it was run: as §3
# Fusarium verticillioides [9] = test: Antifungal activity against Fusarium moniliforme incubated for 48 to 72 hrs by agar microdilution method; format: functional; how it was run: as §3
# Fusarium oxysporum [10] = test: Antifungal activity against Fusarium oxysporum incubated for 48 to 72 hrs by agar microdilution method; format: functional; how it was run: as §3
SMILES,zone of inhibition at 50 µg/mL (Fusarium oxysporum [1]) [mm],IC50 [2] [µM],zone of inhibition at 50 µg/mL (Escherichia coli) [mm],zone of inhibition at 50 µg/mL (Aspergillus niger [3]) [mm],zone of inhibition at 50 µg/mL (Aspergillus flavus [4]) [mm],IC50 [5] [µM],zone of inhibition at 50 µg/mL (Xanthomonas oryzae) [mm],IC50 (Urease) [µM],zone of inhibition at 50 µg/mL (Fusarium verticillioides [6]) [mm],zone of inhibition at 50 µg/mL (Staphylococcus) [mm],MIC (Aspergillus flavus [7]) [µg/mL],MIC (Aspergillus niger [8]) [µg/mL],MIC (Fusarium verticillioides [9]) [µg/mL],MIC (Fusarium oxysporum [10]) [µg/mL]
COc1ccccc1NC(=S)NCC(=O)N[C@@H](Cc1ccccc1)C(=O)NCC(=O)N[C@H](C(=O)N1CCC[C@H]1C(=O)N1CCN(c2nsc3ccccc23)CC1)C(C)C (X5-GFGVP-X1),24,19,24,24,25,46,22,18,26,24,–,–,–,–
COC(=O)Nc1nc2ccccc2[nH]1 [CARBENDAZIM],13,–,–,14,13,–,–,–,15,–,24,22,20,24
CC(C)[C@H](NC(=O)CNC(=O)[C@H](Cc1ccccc1)NC(=O)CNC(=O)Nc1cccc(F)c1)C(=O)N1CCC[C@H]1C(=O)N1CCN(c2nsc3ccccc23)CC1 ({X6-CO}-GFGVP-X1),29,50,28,30,29,92,26,43,31,29,–,–,–,–
COc1ccc(NC(=S)NCC(=O)N[C@@H](Cc2ccccc2)C(=O)NCC(=O)N[C@H](C(=O)N2CCC[C@H]2C(=O)N2CCN(c3nsc4ccccc34)CC2)C(C)C)cc1 ({Thiocarbamoyl(4-MeOPh)}-GFGVP-X1),29,16,28,30,29,34,26,15,31,28,–,–,–,–
COc1cccc(NC(=O)NCC(=O)N[C@H](C(=O)NCC(=O)N[C@H](C(=O)N2CCC[C@H]2C(=O)N2CCN(c3nsc4ccccc34)CC2)C(C)C)C(C)C)c1 ({NH(3-MeOPh)-CO}-GVGVP-X1),18,25,15,15,17,38,13,25,18,14,–,–,–,–
COc1cccc(NC(=S)NCC(=O)N[C@@H](Cc2ccccc2)C(=O)NCC(=O)N[C@H](C(=O)N2CCC[C@H]2C(=O)N2CCN(c3nsc4ccccc34)CC2)C(C)C)c1 (X4-GFGVP-X1),23,20,21,24,23,38,19,19,24,20,–,–,–,–
COc1cccc(NC(=O)NCC(=O)N[C@@H](Cc2ccccc2)C(=O)NCC(=O)N[C@H](C(=O)N2CCC[C@H]2C(=O)N2CCN(c3nsc4ccccc34)CC2)C(C)C)c1 ({NH(3-MeOPh)-CO}-GFGVP-X1),22,23,19,20,21,48,18,23,22,20,–,–,–,–
COc1ccc(NC(=O)NCC(=O)N[C@H](C(=O)NCC(=O)N[C@H](C(=O)N2CCC[C@H]2C(=O)N2CCN(c3nsc4ccccc34)CC2)C(C)C)C(C)C)cc1 ({NH(4-MeO-phenyl)-CO}-GVGVP-X1),28,21,23,24,26,34,22,21,24,22,–,–,–,–
COc1ccccc1NC(=O)NCC(=O)N[C@H](C(=O)NCC(=O)N[C@H](C(=O)N1CCC[C@H]1C(=O)N1CCN(c2nsc3ccccc23)CC1)C(C)C)C(C)C ({X3-CO}-GVGVP-X1),21,24,19,23,21,46,18,22,23,19,–,–,–,–
